According to ChEMBL document CHEMBL4014341, “Discovery of a Human Neuromedin U Receptor 1-Selective Hexapeptide Agonist with Enhanced Serum Stability” (J Med Chem, 2017):
Peptide text beside a SMILES is read from it.

Molecular target: T1, Neuromedin-U receptor 1 (Homo sapiens, UniProt Q9HB89)
T1 sequence (Q9HB89 whole entry): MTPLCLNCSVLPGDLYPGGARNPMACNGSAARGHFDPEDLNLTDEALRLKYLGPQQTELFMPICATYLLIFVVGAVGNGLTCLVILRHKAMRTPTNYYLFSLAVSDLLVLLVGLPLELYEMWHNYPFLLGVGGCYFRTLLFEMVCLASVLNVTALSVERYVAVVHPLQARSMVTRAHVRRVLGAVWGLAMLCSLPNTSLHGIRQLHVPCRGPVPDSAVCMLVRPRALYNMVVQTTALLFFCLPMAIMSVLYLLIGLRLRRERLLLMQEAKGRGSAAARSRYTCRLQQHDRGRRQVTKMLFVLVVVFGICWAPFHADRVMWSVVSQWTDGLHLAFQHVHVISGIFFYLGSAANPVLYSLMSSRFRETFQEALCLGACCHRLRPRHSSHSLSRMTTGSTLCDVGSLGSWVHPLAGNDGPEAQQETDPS
Assay: Agonist activity at human NMUR1 expressed in CHO cells assessed as induction of Ca2+ flux after 18 hrs by Fluo-4 AM dye based FLIPR assay
Format: functional, cell-based
Outline: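 CHO cells stably expressing human NMUR1 or NMUR2 were seeded at 2.0 × 10^4/well. After 18 h they were loaded 40 min with 4 μM Fluo-4 AM in HBSS/10 mM HEPES/2.5 mM probenecid pH 7.4 with 1% FCS, then washed. Peptides in buffer with 0.05% BSA/0.001% Triton X-100 were tested at 10−12−10−6 M in triplicate. Calcium flux was read by FLIPR from the maximal value, and EC50 was obtained by curve fitting.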

- EC50: 0.17 nM
SMILES: CC(C)C[C@H](NC(=O)[C@H](Cc1ccccc1)NC(=O)[C@H](Cc1ccc(O)cc1)NC(=O)CNC(=O)[C@H](CCCNC(=N)N)NC(=O)[C@H](CO)NC(=O)[C@H](CCC(N)=O)NC(=O)[C@H](CO)NC(=O)[C@H](C)NC(=O)[C@H](Cc1ccccc1)NC(=O)[C@@H]1CCCN1C(=O)[C@H](CO)NC(=O)[C@H](CCC(N)=O)NC(=O)[C@H](Cc1ccccc1)NC(=O)[C@H](CCC(=O)O)NC(=O)[C@H](CCC(=O)O)NC(=O)[C@H](CC(=O)O)NC(=O)[C@@H](NC(=O)[C@H](CCCNC(=N)N)NC(=O)[C@@H](N)Cc1ccccc1)C(C)C)C(=O)N[C@@H](Cc1ccccc1)C(=O)N[C@@H](CCCNC(=N)N)C(=O)N1CCC[C@H]1C(=O)N[C@@H](CCCNC(=N)N)C(=O)N[C@@H](CC(N)=O)C(N)=O (H-FRVDEEFQSPFASQSRGYFLFRPRN-NH2)
